In assay [1] the test system is MCF7. In words: Antiproliferative activity against human MCF7 cells expressing estrogen receptor after 72 hrs. The settings on record: MCF7, 72 h. The format is functional, cell-based. In a few lines:
(§1)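 Proliferation inhibition was measured in MCF-7 (ER-expressing) and SKBr3 (ER-lacking) human breast cancer cells. IC50 was taken as the concentration giving 50% inhibition.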

The test system of assay [2] is SK-BR-3. In words: Antiproliferative activity against estrogen receptor deficient human SKBR3 cells after 72 hrs. Format: functional, cell-based. The following applies: SK-BR-3, 72 h. In a few lines:
as §1

Assay [3] relates to MCF7. In words: Ratio of IC50 for estrogen receptor deficient human […] cells to IC50 for human MCF7 cells expressing estrogen receptor. The format is functional.
Assay [4] has as its target T1, Estrogen receptor (Homo sapiens) (UniProt P03372).
T1 sequence (whole entry): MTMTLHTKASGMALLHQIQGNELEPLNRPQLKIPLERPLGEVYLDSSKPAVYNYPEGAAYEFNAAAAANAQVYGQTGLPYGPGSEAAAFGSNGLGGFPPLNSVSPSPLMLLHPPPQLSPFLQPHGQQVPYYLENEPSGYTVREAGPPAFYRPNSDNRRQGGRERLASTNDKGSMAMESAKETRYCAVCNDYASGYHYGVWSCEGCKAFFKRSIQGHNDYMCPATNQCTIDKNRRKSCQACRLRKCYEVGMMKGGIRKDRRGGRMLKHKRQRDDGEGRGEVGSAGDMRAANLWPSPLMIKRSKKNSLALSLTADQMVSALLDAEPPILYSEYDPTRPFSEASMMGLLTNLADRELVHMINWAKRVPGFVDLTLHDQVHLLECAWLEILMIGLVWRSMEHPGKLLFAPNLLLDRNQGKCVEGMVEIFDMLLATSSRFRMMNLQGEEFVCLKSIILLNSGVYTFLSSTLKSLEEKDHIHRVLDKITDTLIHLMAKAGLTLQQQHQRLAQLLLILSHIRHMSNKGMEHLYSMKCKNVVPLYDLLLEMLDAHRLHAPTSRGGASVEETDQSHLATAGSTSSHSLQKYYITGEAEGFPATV
Briefly: Relative binding affinity to estrogen receptor-alpha (unknown origin).

For `CO[C@H]1/C=C\C=C(/C)C(=O)NC2=CC(=O)C(NCc3cn(CCOc4ccc([C@H]5C[C@]6(C)[C@@H](O)CC[C@H]6[C@@H]6CCc7cc(O)ccc7[C@H]65)cc4)nn3)=C(C[C@@H](C)C[C@H](OC)[C@H](O)[C@@H](C)/C=C(\C)[C@@H]1OC(N)=O)C2=O` (stereo in doubt), the IC50 in assay [1] is 1150 nM; in assay [2], 710 nM.

Regarding `COc1cccc2c1C(=O)c1c(O)c3c(c(O)c1C2=O)C[C@@](O)(/C(CO)=N/NC(=O)c1ccc(OCCOCCOCCOCCOCc2cn(CCOCCOCCOCCN(C)CCOc4ccc([C@H]5C[C@]6(C)[C@@H](O)CC[C@H]6[C@@H]6CCc7cc(O)ccc7[C@H]65)cc4)nn2)cc1)C[C@@H]3O[C@H]1C[C@H](N)[C@H](O)[C@H](C)O1`, the “Ratio IC50” value in assay [3] is recorded as 7.

Compound `CO[C@H]1/C=C\C=C(/C)C(=O)NC2=CC(=O)C(NCCCCCNC(=O)c3ccc(CC4CCCCc5c(nnn5CCOc5ccc([C@H]6C[C@]7(C)[C@@H](O)CC[C@H]7[C@@H]7CCc8cc(O)ccc8[C@H]76)cc5)C4(F)F)cc3)=C(C[C@@H](C)C[C@H](OC)[C@H](O)[C@@H](C)/C=C(\C)[C@@H]1OC(N)=O)C2=O` (stereo in doubt) showed a half-inhibitory concentration (IC50) in assay [1] of 15200 nM.

`CO[C@@]12[C@H](COC(N)=O)C3=C(C(=O)C(C)=C(NCc4cn(CCOCCOCCOc5ccc([C@H]6C[C@]7(C)[C@@H](O)CC[C@H]7[C@@H]7CCc8cc(O)ccc8[C@H]76)cc5)nn4)C3=O)N1C[C@H]1[C@@H]2N1C` (stereo not given in full) displayed an RBA in assay [4] of 7%.

For the compound `COC1=C2C[C@@H](C)C[C@H](OC)[C@H](O)[C@@H](C)/C=C(\C)[C@H](OC(N)=O)[C@@H](OC)/C=C\C=C(/C)C(=O)NC(=CC1=O)C2=O` [GELDANAMYCIN], the IC50 worked out at 9.8 nM in assay [1] and 8.5 nM in assay [2].

As to `C#CCN(C)CCOc1ccc([C@H]2C[C@]3(C)[C@@H](O)CC[C@H]3[C@@H]3CCc4cc(O)ccc4[C@H]32)cc1`, the RBA in assay [4] came to 39%.

Turning to `CO[C@H]1/C=C\C=C(/C)C(=O)NC2=CC(=O)C(NCCOCCOCCOCCc3cn(CN(C)CCOc4ccc([C@H]5C[C@]6(C)[C@@H](O)CC[C@H]6[C@@H]6CCc7cc(O)ccc7[C@H]65)cc4)nn3)=C(C[C@@H](C)C[C@H](OC)[C@H](O)[C@@H](C)/C=C(\C)[C@@H]1OC(N)=O)C2=O` (stereo in doubt), the IC50 is 102 nM in assay [1] and 41 nM in assay [2].

As usually defined, the IC50 is the concentration needed to halve the response being measured. A low value points to greater potency.

For the origin of these results see ChEMBL document CHEMBL2390943, “Synthesis and preliminary evaluation steroidal antiestrogen-geldanamycin conjugates” (Bioorg Med Chem Lett, 2013).
